Published values gathered from unrelated publications.
Each line is one published result; the experiments were not run side by side.
Read-out: cell growth or viability

SMILES | cell line | test | setting | endpoint | value
COc1cc(Nc2nccc(-c3cnn4nc(OC)ccc34)n2)cc(C(F)(F)F)c1 | RKO | ATP luminescence | – | IC50 | 0.27 µM
COc1ccc(-c2ccc(-c3ccc(C(=N)N)nc3)s2)cc1 | UACC-257 | SRB | – | GI50 | 1800 nM
COc1ccc(C2=Nn3c(NN=C4C(=O)Nc5ccc(OC)cc54)nnc3SC2)cc1 | SNB-75 | SRB | 10 µM | inhibition | 16%
COc1ccc(-c2ccc(-c3ccc(C(=N)N)nc3)s2)cc1Cl | SNB-75 | SRB | – | GI50 | 1430 nM
Oc1ccc(Nc2nc(-c3ccc(Cl)cc3)cs2)cc1 | WM35 | MTS | 48 h | IC50 | 10.3 µM
COc1cccc(-c2cn(-c3cc(=O)oc4ccc(Br)cc34)nn2)c1 | CCRF-CEM | – | 48 h | CC50 | 10.3 µM
O=C(N/N=C/c1c(O)ccc2ccccc12)c1cc(-c2ccc3ccccc3c2)n[nH]1 | WM35 | MTS | 24 h | IC50 | 37 µM
COc1ccc(/C=C\c2cc(OC)c(OC)c(OC)c2)cc1O | CCRF-CEM | – | 48 h | CC50 | 0.036 µM
CC(C)C[C@H](NC(=O)[C@H](Cc1ccccc1)NC(=O)c1cnccn1)B(O)O | EPLC-272H | ATP luminescence | – | IC50 | 0.0086 µM
